Laboratory results from ChEMBL document CHEMBL3227981, “Studies on biologically active nucleosides and nucleotides. 5. Synthesis and antitumor activity of some 2,2'-anhydro-1-(3',5'-di-O-acyl-beta-D-arabinofuranosyl)cytosine salts and 2,2'-anhydro-1-(3'-O-acyl-beta-D-arabinofuranoxyl)cytosine 5'-phosphates” (J Med Chem, 1979).

Experiments:
L1210 [1] = test: Antitumor activity against mouse L1210 cells allografted in BDF1 mouse assessed as increase of host life span at 25 mg/kg, ip qd for 5 days; type: functional; details: route intraperitoneal
Outline: (§1)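 BDF1 mice were given 1×10^5 L1210 cells ip. Compound was dissolved or suspended in 0.9% NaCl with 0.1% HCO-60 and given ip daily for 5 days, starting 24 h after inoculation. Groups had 6–10 mice. ILS = (T/C − 1) × 100, from mean survival time of treated versus control mice, observed over 60 days.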

L1210 [2] = test: Antitumor activity against mouse L1210 cells allografted in BDF1 mouse assessed as increase of host life span at 200 mg/kg, po qd for 5 days; type: functional
Outline: (§2)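 L1210 cells (1×10^5) were implanted ip in BDF1 mice. Oral dosing began 24 h later and ran once daily for 5 days, with compound in 0.9% saline containing 0.1% HCO-60 as solution or suspension. Six to ten mice per group. Percent ILS was (T/C − 1) × 100 on mean survival time, with a 30-day observation period.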

[3] = Toxicity in ip dosed ICR mouse up to 3 weeks; type: organism-based; details: in vivo
Outline: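 Maximum tolerated dose was set from a single ip injection into three female ICR mice weighing 20–21 g, followed by 3 weeks of observation.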

L1210 [4] = test: Antitumor activity against mouse L1210 cells allografted in BDF1 mouse assessed as increase of host life span at 100 mg/kg, ip qd for 5 days; type: functional; details: route intraperitoneal; outline: as §1
L1210 [5] = test: Antitumor activity against mouse L1210 cells allografted in BDF1 mouse assessed as increase of host life span at 6.25 mg/kg, ip qd for 5 days; type: functional; details: route intraperitoneal; outline: as §1
L1210 [6] = test: Antitumor activity against mouse L1210 cells allografted in BDF1 mouse assessed as increase of host life span at 100 mg/kg, po qd for 5 days; type: functional; outline: as §2

| Compound | Activity (L1210 [1]) | Activity (L1210 [2]) | MTD at 504 h [3] | Activity (L1210 [4]) | Activity (L1210 [5]) | Activity (L1210 [6]) |
| --- | --- | --- | --- | --- | --- | --- |
| CC(C)(C)C(=O)O[C@H]1[C@H]2Oc3nc(=N)ccn3[C@@H]2O[C@@H]1COC(=O)CCCCCCC(=O)OC[C@H]1O[C@@H]2[C@H](Oc3nc(=N)ccn32)[C@@H]1OC(=O)C(C)(C)C.Cl | 25% | 41% | < 300 mg/kg | – | – | – |
| Cl.N=c1ccn2c(n1)O[C@@H]1[C@H](OC(=O)c3ccc(Cl)cc3)[C@@H](COC(=O)c3ccc(Cl)cc3)O[C@H]12 | 31.3% | 21.8% | 750 mg/kg | 105.1% | – | – |
| CCCCCCCCOc1ccc(C(=O)OC[C@H]2O[C@@H]3[C@H](Oc4nc(=N)ccn43)[C@@H]2OC(=O)c2ccc(OCCCCCCCC)cc2)cc1.Cl | – | – | 300 mg/kg | 12.8% | – | – |
| CCCC(=O)NCCCCCCCCCCC(=O)OC[C@H]1O[C@@H]2[C@H](Oc3nc(=N)ccn32)[C@@H]1OC(=O)CCCCCCCCCCNC(=O)CCC.Cl | 51.3% | – | 500 mg/kg | 92.3% | 20.5% | – |
| CCCCCCCCCCCOC(=O)CCC(=O)OC[C@H]1O[C@@H]2[C@H](Oc3nc(=N)ccn32)[C@@H]1OC(=O)CCC(=O)OCCCCCCCCCCC.Cl | 43.6% | – | 750 mg/kg | 94.6% | 15.4% | 10.8% |
| CCCCCCCCCCCCCCCC(=O)OC[C@H]1O[C@@H]2[C@H](Oc3nc(=N)ccn32)[C@@H]1OC(=O)CCCCCCCCCCCCCCC.Cl | 151.3% | 22.5% | 750 mg/kg | >528.2% | 59% | 0% |
| CCOc1ccc(C(=O)OC[C@H]2O[C@@H]3[C@H](Oc4nc(=N)ccn43)[C@@H]2OC(=O)c2ccc(OCC)cc2)cc1.Cl | 33.3% | – | 500 mg/kg | 67.5% | – | – |
| Cl.N=c1ccn2c(n1)O[C@@H]1[C@H](OC(=O)c3cccc(Cl)c3)[C@@H](COC(=O)c3cccc(Cl)c3)O[C@H]12 | 28.2% | 38.5% | < 300 mg/kg | – | – | – |
| Cl.N=c1ccn2c(n1)O[C@@H]1[C@H](OC(=O)CCCCCCCCCCBr)[C@@H](COC(=O)CCCCCCCCCCBr)O[C@H]12 | 61.5% | – | 300 mg/kg | 145.9% | 12.8% | – |
| CCCC(=O)OCCCCCCCCCCC(=O)OC[C@H]1O[C@@H]2[C@H](Oc3nc(=N)ccn32)[C@@H]1OC(=O)CCCCCCCCCCOC(=O)CCC.Cl | 66.7% | 33.3% | 300 mg/kg | 86.7% | 5.1% | 13.3% |
| Cl.N=c1ccn2c(n1)O[C@@H]1[C@H](OC(=O)c3ccc(F)cc3)[C@@H](COC(=O)c3ccc(F)cc3)O[C@H]12 | 10% | 38.5% | 500 mg/kg | 47.4% | – | – |
| CCCCC(=O)O[C@H]1[C@H]2Oc3nc(=N)ccn3[C@@H]2O[C@@H]1COP(=O)(O)O | 37% | 45.6% | 750 mg/kg | 64.6% | 15.8% | 22.7% |
| F[B-](F)(F)F.[NH2+]=c1ccn2c(n1)O[C@@H]1[C@H](OC(=O)CCCCCCCCCCNC(=O)c3ccccc3)[C@@H](COC(=O)CCCCCCCCCCNC(=O)c3ccccc3)O[C@H]12 | 100% | – | 500 mg/kg | >292.3% | 38.5% | – |
| CCCCCCCOCCC(=O)OC[C@H]1O[C@@H]2[C@H](Oc3nc(=N)ccn32)[C@@H]1OC(=O)CCOCCCCCCC.Cl | 28.2% | – | 100 mg/kg | – | – | – |
| C=CCCCCCCCCC(=O)OC[C@H]1O[C@@H]2[C@H](Oc3nc(=N)ccn32)[C@@H]1OC(=O)CCCCCCCCC=C.Cl | 51.3% | – | 300 mg/kg | 97.5% | 17.9% | – |
| Cc1ccc(S(=O)(=O)NCCCCCCCCCCC(=O)OC[C@H]2O[C@@H]3[C@H](Oc4nc(=[NH2+])ccn43)[C@@H]2OC(=O)CCCCCCCCCCNS(=O)(=O)c2ccc(C)cc2)cc1.F[B-](F)(F)F | 90% | – | 500 mg/kg | 140% | 12.5% | – |
| F[B-](F)(F)F.[NH2+]=c1ccn2c(n1)O[C@@H]1[C@H](OC(=O)CCN3C(=O)c4ccccc4C3=O)[C@@H](COC(=O)CCN3C(=O)c4ccccc4C3=O)O[C@H]12 | 2.6% | – | – | 39.7% | – | – |
| CCCCCCCC(=O)O[C@H]1[C@H]2Oc3nc(=N)ccn3[C@@H]2O[C@@H]1COP(=O)(O)O | 50.7% | 50.7% | 500 mg/kg | 76% | 6.3% | – |

| Compound | Activity (L1210 [1]) | Activity (L1210 [2]) | MTD at 504 h [3] | Activity (L1210 [4]) | Activity (L1210 [5]) | Activity (L1210 [6]) |
| --- | --- | --- | --- | --- | --- | --- |
| CCCCCCCCCCCCOCCC(=O)OC[C@H]1O[C@@H]2[C@H](Oc3nc(=N)ccn32)[C@@H]1OC(=O)CCOCCCCCCCCCCCC.Cl | 118% | – | 500 mg/kg | >595% | 30.8% | – |
| Cl.N=c1ccn2c(n1)O[C@@H]1[C@H](O)[C@@H](CO)O[C@H]12 | 42.3% | 69.2% | 3000 mg/kg | 76.9% | – | 32.5% |
| Cl.N=c1ccn2c(n1)O[C@@H]1[C@H](OC(=O)CCNC(=O)c3ccccc3)[C@@H](COC(=O)CCNC(=O)c3ccccc3)O[C@H]12 | 2.6% | – | – | 32.1% | – | – |
| CCOCCC(=O)OC[C@H]1O[C@@H]2[C@H](Oc3nc(=N)ccn32)[C@@H]1OC(=O)CCOCC.Cl | 15.4% | – | – | 57.5% | – | – |
| F[B-](F)(F)F.[NH2+]=c1ccn2c(n1)O[C@@H]1[C@H](OC(=O)CCCCCCCCCCN3C(=O)c4ccccc4C3=O)[C@@H](COC(=O)CCCCCCCCCCN3C(=O)c4ccccc4C3=O)O[C@H]12 | 76.9% | – | 500 mg/kg | >510.3% | 23.1% | – |
| Cc1ccc(S(=O)(=O)NCCC(=O)OC[C@H]2O[C@@H]3[C@H](Oc4nc(=[NH2+])ccn43)[C@@H]2OC(=O)CCNS(=O)(=O)c2ccc(C)cc2)cc1.F[B-](F)(F)F | 15% | – | – | 47.5% | – | – |
| CCCCCCCCCCCCCCCC(=O)O[C@H]1[C@H]2Oc3nc(=N)ccn3[C@@H]2O[C@@H]1COP(=O)(O)O | 116.4% | 43% | 500 mg/kg | >441.1% | 27.4% | – |
| CCCCSCCCCCCCCCCC(=O)OC[C@H]1O[C@@H]2[C@H](Oc3nc(=N)ccn32)[C@@H]1OC(=O)CCCCCCCCCCSCCCC.Cl | 164% | 13.3% | 500 mg/kg | >624.3% | 26.7% | 4% |
| F[B-](F)(F)F.[NH2+]=c1ccn2c(n1)O[C@@H]1[C@H](OC(=O)CCCl)[C@@H](COC(=O)CCCl)O[C@H]12 | – | 38.5% | – | – | – | 9% |
| CC(=O)O[C@H]1[C@H]2Oc3nc(=N)ccn3[C@@H]2O[C@@H]1COP(=O)(O)O | 30.7% | 46.9% | > 1500 mg/kg | 57.3% | – | 13.3% |
| Cl.N=c1ccn2c(n1)O[C@@H]1[C@H](OC(=O)c3ccccc3Cl)[C@@H](COC(=O)c3ccccc3Cl)O[C@H]12 | 25.6% | 28.2% | < 300 mg/kg | – | – | – |
| CCOC(=O)CCC(=O)OC[C@H]1O[C@@H]2[C@H](Oc3nc(=N)ccn32)[C@@H]1OC(=O)CCC(=O)OCC.Cl | 12.4% | – | > 1000 mg/kg | 35.4% | – | 21.6% |
| F[B-](F)(F)F.[NH2+]=c1ccn2c(n1)O[C@@H]1[C@H](OC(=O)CCCCCN3C(=O)c4ccccc4C3=O)[C@@H](COC(=O)CCCCCN3C(=O)c4ccccc4C3=O)O[C@H]12 | 23.1% | – | 300 mg/kg | 60.3% | – | – |
| CCOC(=O)CCCCCCCCCCCCCCC(=O)OC[C@H]1O[C@@H]2[C@H](Oc3nc(=N)ccn32)[C@@H]1OC(=O)CCCCCCCCCCCCCCC(=O)OCC.Cl | 10.7% | – | – | 37.3% | – | 6.7% |
| F[B-](F)(F)F.[NH2+]=c1ccn2c(n1)O[C@@H]1[C@H](OC(=O)c3cccc4ccccc34)[C@@H](COC(=O)c3cccc4ccccc34)O[C@H]12 | 35.5% | – | 500 mg/kg | 82.1% | – | – |
| Cl.N=c1ccn2c(n1)O[C@@H]1[C@H](OC(=O)/C=C/c3ccco3)[C@@H](COC(=O)/C=C/c3ccco3)O[C@H]12 | 20% | 26.7% | 300 mg/kg | 54.7% | – | 20% |
| Cc1ccc(C(=O)OC[C@H]2O[C@@H]3[C@H](Oc4nc(=N)ccn43)[C@@H]2OC(=O)c2ccc(C)cc2)cc1.Cl | 37.3% | 30.7% | 750 mg/kg | 81.3% | – | 14.7% |
